In the library only some 3.4% were active in any assay of this set; here they are far more common.
TMEM16A act = TMEM16A chloride channel activators or potentiators, primary screen, cell-based, HTS; Anoctamin-1 (Mus musculus), Q8BHY3; HEK293 TMEM16A/YFP-H148Q/I152L, iodide quench fluorescence; stronger effect = lower value; B-score at 10 µM; 0.3% of 340,000 active; AID 623877, 2012;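 active = fluorescence-ratio B-score plate-corrected deviation score at least 3 library SD below zero, with starting fluorescence score within 5 deviations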;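 note: channel opened by trigger with iodide after compound preincubation; score built on the fluorescence ratio of max minus min over baseline; more negative score means more quench and so TMEM16A activation or potentiation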
Target sequence (Q8BHY3 whole entry, looked up): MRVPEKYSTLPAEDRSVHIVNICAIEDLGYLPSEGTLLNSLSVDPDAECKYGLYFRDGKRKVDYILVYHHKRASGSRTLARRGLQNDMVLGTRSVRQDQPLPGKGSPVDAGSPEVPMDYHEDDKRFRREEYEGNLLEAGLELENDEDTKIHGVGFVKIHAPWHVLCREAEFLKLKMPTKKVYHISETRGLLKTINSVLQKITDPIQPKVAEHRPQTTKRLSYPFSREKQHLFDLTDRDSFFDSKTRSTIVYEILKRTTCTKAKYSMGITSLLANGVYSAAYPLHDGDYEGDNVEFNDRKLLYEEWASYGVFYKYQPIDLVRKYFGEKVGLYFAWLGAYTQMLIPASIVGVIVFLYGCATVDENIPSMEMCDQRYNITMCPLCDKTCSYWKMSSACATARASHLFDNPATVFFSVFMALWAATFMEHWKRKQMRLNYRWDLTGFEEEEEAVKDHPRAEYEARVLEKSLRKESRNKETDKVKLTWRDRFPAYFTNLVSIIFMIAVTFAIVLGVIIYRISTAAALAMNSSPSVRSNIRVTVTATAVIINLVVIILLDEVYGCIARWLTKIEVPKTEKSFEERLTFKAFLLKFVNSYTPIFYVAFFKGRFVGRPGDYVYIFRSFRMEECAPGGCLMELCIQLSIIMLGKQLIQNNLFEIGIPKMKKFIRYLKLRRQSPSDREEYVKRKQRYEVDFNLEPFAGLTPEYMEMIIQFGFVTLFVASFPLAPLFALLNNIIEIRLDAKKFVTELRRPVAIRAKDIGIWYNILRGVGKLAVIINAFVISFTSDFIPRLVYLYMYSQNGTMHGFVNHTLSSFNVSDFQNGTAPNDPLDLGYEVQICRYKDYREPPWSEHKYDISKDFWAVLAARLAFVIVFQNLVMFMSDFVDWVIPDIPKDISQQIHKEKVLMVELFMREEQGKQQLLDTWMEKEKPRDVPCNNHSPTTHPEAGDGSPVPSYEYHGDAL
VIM-2 inh = VIM-2 metallo-beta-lactamase inhibitors, primary screen, biochemical, epi-absorbance readout, Pseudomonas aeruginosa enzyme; purified VIM-2, nitrocefin hydrolysis, epi-absorbance fluorescence; inhibition, % at 5.6 µM; 0.89% of 290,000 active; AID 1527, 2009;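 active = inhibition above the mean of all tested compounds plus 3 SD, cutoff set per screening run, cut at about 7.5% in these data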;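 note: red hydrolysis product quenches plate fluorescence so inhibitors raise well fluorescence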
TMEM16A inh = TMEM16A chloride channel inhibitors, primary screen, cell-based, HTS | 1.2% of 310,000 active | HEK293 TMEM16A/YFP iodide influx fluorescence, ionomycin | Anoctamin-1 (Mus musculus), Q8BHY3 | normalized B-score (activity score, 25-100; higher = stronger inhibition) at 10 µM;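 active = ratio plate-corrected score three or more library SD toward inhibition, starting fluorescence score within five deviations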;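 note: score derived from kinetic fluorescence span divided by baseline fluorescence per well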
CHT inh = inhibitors of human choline transporter CHT; B-score at 10 µM; CHT-expressing cells, membrane potential dye, choline response; stronger effect = lower value; 0.86% of 310,000 active; High affinity choline transporter 1 (Homo sapiens), Q9GZV3;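 active = B-score over 3 SD under the library average, and starting fluorescence ratio not unusually high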;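 note: choline stimulus applied at its EC90 after an EC20 pre-addition; B-score computed on integrated fluorescence ratio after choline addition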
CHT allo act = CHT positive allosteric modulators, primary screen, cell-based, membrane potential dye, choline EC20 | 0.49% of 310,000 active | CHT-expressing cells; stronger effect = higher value; LV-AA mutant CHT in HEK293 cells | B-score at 10 µM | AID 488977, 2010 | High affinity choline transporter 1 (Homo sapiens), Q9GZV3;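 active = initial fluorescence not abnormally high and integrated response B-score, plate-corrected, over 3 SD above library mean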
IMP-1 inh-1 = IMP-1 metallo-beta-lactamase inhibitors, primary screen, biochemical, epi-absorbance readout, Pseudomonas aeruginosa enzyme; metallo-beta-lactamase IMP-1 (Pseudomonas aeruginosa); purified IMP-1, nitrocefin hydrolysis, epi-absorbance fluorescence; inhibition, % at 5.6 µM; 0.45% of 290,000 active; AID 1556, 2009;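 active = inhibition above the mean plus 3 SD of all compounds in the same screening run, cut at about 4.5% in these data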
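System: Purified recombinant IMP-1 metallo-beta-lactamase enzyme | Measured by: Fluorescence quenching readout, ex 480/em 530 nm | Replication: Singlicate | Incubation: 15 min preincubation plus 25 min reaction at 25 °C | Evaluation: Percent inhibition from optical density relative to buffer-blank wells | Benchmarks: DMSO with and without IMP-1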
IMP-1 inh-2 = IMP-1 metallo-beta-lactamase inhibitors, confirmation, selectivity assay for selective VIM-2 inhibitor project, biochemical, epi-absorbance readout, triplicate. purified IMP-1, nitrocefin hydrolysis, epi-absorbance fluorescence. inhibition, % at 5.6 µM. 1,300 tested, under 10 active. shares compounds with VIM-2 inh; call rule not given here
VIM-2 FRET ctr = VIM-2 inhibitors in FRET format, confirmation, artefact control for selective VIM-2 inhibitor project, biochemical, epi-absorbance artifact exclusion; inhibition, % at 5.6 µM; shares compounds with VIM-2 inh; AID 1857, 2009; 23% of 1,300 active; purified VIM-2, CCF2 FRET substrate hydrolysis;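 active = inhibition above the mean of all tested compounds plus 3 SD, cut at about 19% in these data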
TEM-1 counter = TEM-1 serine beta-lactamase inhibitors, counter-screen for VIM-2 inhibitor project, biochemical, epi-absorbance, HTS. shares compounds with VIM-2 inh. Purified TEM-1, nitrocefin hydrolysis, epi-absorbance fluorescence. inhibition, % at 5.6 µM. 3% of 1,300 active. AID 1866, 2009;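 active = inhibition above that campaign's mean inhibition plus 3 SD, cut at about 0.46% in these data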
VIM-2 confirm 2 = VIM-2 metallo-beta-lactamase inhibitors, confirmation, biochemical, epi-absorbance, hits shared with IMP-1 screen | shares compounds with VIM-2 inh | purified VIM-2, nitrocefin hydrolysis | inhibition, % at 5.6 µM | 96% of 1,300 active | AID 2187, 2009;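 active = inhibition of the VIM-2 beta-lactamase enzyme above about 11% from the earlier first-round screen, limit read from the data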
Numbers stand for hits; - = inactive; . = no result shown.

SMILES	TMEM16A act	VIM-2 inh	TMEM16A inh	CHT inh	CHT allo act	IMP-1 inh-1	IMP-1 inh-2	VIM-2 FRET ctr	TEM-1 counter	VIM-2 confirm 2
COc1ccccc1OCC(=O)NCCCn1ccnc1	-	-	-	-	-	-	.	.	.	.
Cc1nc(NCCCN2CCOCC2)c2oc3ccccc3c2n1	-	29.2	-	-	-	-	-	-	-	35.5
Cc1c(NC(=S)NC(=O)c2cccc3ccccc23)cccc1C(=O)O	-	-	-	-	-	-	.	.	.	.
CN1C(=O)C2(N=c3ccccc3=N2)c2ccccc21	-	19.0	-	-	-	-	-	-	-	34.3
CC(C)CCN1CCN(Cc2nc(-c3ccc(F)cc3)cs2)CC1CCO (stereo unspecified)	-	-	-	-	-	-	.	.	.	.
Cc1occc1-c1n[nH]c(=S)n1C	-	-	-	-	-	-	.	.	.	.
COc1ccccc1C(=O)NNC(=O)c1cccc(F)c1	-	-	-	-	-	-	.	.	.	.
CCOc1ccc(CCNc2cc(C)nc3ncnn23)cc1OCC	-	-	-	-	-	-	.	.	.	.
COc1ccc(C(C)=O)cc1CSc1nc2ccccc2c(=O)n1-c1ccccc1	-	-	-	-	-	-	.	.	.	.
CCOc1ccccc1NC(=S)N1CCN(c2cccc(OC)c2)CC1	-	-	-	-	-	-	.	.	.	.
Cc1cc(OCC(=O)Nc2ccc(CN3CCOCC3)cc2)c2c(C)cc(=O)oc2c1	-	-	-	-	-	-	.	.	.	.
Oc1c(Cl)cc(CN2CCCCC2)c2cccnc12	-	15	-	-	-	-	-	-	-	17
CC(=O)Nc1ccc(S(=O)(=O)N(C)c2ccc(OCCOc3ccccc3F)cc2)cc1	-	.	.	.	.	.	.	.	.	.
CCCCN(CC)CCCNC(=O)c1cc2c(=O)n(CC)c3ccccc3c2s1	-	12	-	-	-	-	-	-	-	22
NC(=O)SCC(=O)Nc1ccccc1C(=O)O	-	13	-	-	-	-	-	50	-	31
Cc1cc(NCCCn2ccnc2)n2c(nc3ccccc32)c1C#N	-	82	-	-	-	-	-	-	-	89
Cc1cccn2c(=O)c3cc(C(=O)NCCCN4CCCC4=O)n(C)c3nc12	-	17.3	-	-	-	-	-	-	1.2	25.8
CC(=O)c1ccc(-n2ccc(=O)cc2)cc1	-	-	-	-	-	-	.	.	.	.
O=S(=O)(Nc1ccc(-c2csc(-c3ccccc3)n2)cc1)c1ccc(F)cc1	-	-	-	-	-	-	.	.	.	.
Cn1c(C(=O)NCCCN2CCN(c3ccc(F)cc3)CC2)cc2c(=O)n(C)c3ccccc3c21	-	.	.	.	.	.	.	.	.	.
COc1ccc(CN2CC(=O)N(c3ccc(C)c(C)c3)C2=S)cc1OC	-	-	-	-	-	-	.	.	.	.
Cc1nc2ncccn2c1-c1csc(Nc2ccc(O)cc2)n1	-	17.4	.	.	.	-	-	-	-	28.0
CCc1cc(=O)oc2c3c(cc(OCC(=O)NCc4ccncc4)c12)OC(C)(C)CC3	-	15.5	-	-	-	-	-	-	-	27.2
O=C(c1ccc(N2CCNCC2)cc1)c1cccnc1	-	16	-	-	-	-	-	-	-	43
Cc1c(OCC(=O)NCCCn2ccnc2)ccc2c3c(c(=O)oc12)CCC3	-	48.1	-	-	-	-	-	-	-	57.5
SMILES	TMEM16A act	VIM-2 inh	TMEM16A inh	CHT inh	CHT allo act	IMP-1 inh-1	IMP-1 inh-2	VIM-2 FRET ctr	TEM-1 counter	VIM-2 confirm 2
CCn1c(N2CCN(C(=O)c3ccco3)CC2)nc2ccccc21	-	-	-	-	-	-	.	.	.	.
NC(=O)COc1cc2oc(=O)c3c(c2cc1Cl)CCCC3	-	14	-	-	-	-	-	-	-	19
c1cncc(-c2nc(NCCCn3ccnc3)c3ccccc3n2)c1	-	32.0	-	-	-	-	-	-	-	48.9
CCCn1c2ccc(C)cc2c2nnc(SCCN3CCOCC3)nc21	-	16.7	-	-	-	-	-	-	-	27.3
c1ccc(C[n+]2cccc(-c3ccccc3)c2)cc1	-	-	-	-	-	-	.	.	.	.
C=C1CSc2nc(=O)c3c(C)c(C)sc3n21	-	19.8	.	.	.	-	-	-	-	32.3
Cc1cc(Nc2ccc(F)cc2Cl)n2nc(C)nc2n1	-	-	-	-	-	-	.	.	.	.
Cc1ccc(/C=C/S(=O)(=O)NCCC(=O)NCc2ccccc2F)cc1	-	.	.	.	.	.	.	.	.	.
O=C(OCc1c(-c2ccccc2)ncc2ccccc12)c1ccccc1C(F)(F)F	-	.	.	.	.	.	.	.	.	.
COCCNC(=O)c1ccc2c(Cl)c3c(nc2c1)CCC3	-	-	-	-	-	-	.	.	.	.
CCCc1cc(=O)oc2cc(C)cc(OCC(=O)NCCCn3ccnc3)c12	-	24	-	-	-	-	-	-	-	39
CN(CC(=O)Nc1ccccc1Br)C(=O)CNC(=O)Cc1cccc2ccccc12	-	-	-	-	-	-	.	.	.	.
CCOC(=O)c1cnc2ccc(C)cc2c1NCCN1CCOCC1	-	-	-	-	-	-	.	.	.	.
Cn1nc(-c2ccc(N3CCN(CCO)CC3)c([N+](=O)[O-])c2)c2ccccc2c1=O	-	81.6	-	-	-	-	-	-	-	88.7
